Article PMC2695835 (Bioorganic & medicinal chemistry, 2009)
Several values for one entry are separate records, joined by “and”; a condition that tells them apart may be missing. Equal values may be shown once.

Biological target: T1, GVIA iPLA2 (Homo sapiens, UniProt O60733)
T1 sequence (O60733 1-806): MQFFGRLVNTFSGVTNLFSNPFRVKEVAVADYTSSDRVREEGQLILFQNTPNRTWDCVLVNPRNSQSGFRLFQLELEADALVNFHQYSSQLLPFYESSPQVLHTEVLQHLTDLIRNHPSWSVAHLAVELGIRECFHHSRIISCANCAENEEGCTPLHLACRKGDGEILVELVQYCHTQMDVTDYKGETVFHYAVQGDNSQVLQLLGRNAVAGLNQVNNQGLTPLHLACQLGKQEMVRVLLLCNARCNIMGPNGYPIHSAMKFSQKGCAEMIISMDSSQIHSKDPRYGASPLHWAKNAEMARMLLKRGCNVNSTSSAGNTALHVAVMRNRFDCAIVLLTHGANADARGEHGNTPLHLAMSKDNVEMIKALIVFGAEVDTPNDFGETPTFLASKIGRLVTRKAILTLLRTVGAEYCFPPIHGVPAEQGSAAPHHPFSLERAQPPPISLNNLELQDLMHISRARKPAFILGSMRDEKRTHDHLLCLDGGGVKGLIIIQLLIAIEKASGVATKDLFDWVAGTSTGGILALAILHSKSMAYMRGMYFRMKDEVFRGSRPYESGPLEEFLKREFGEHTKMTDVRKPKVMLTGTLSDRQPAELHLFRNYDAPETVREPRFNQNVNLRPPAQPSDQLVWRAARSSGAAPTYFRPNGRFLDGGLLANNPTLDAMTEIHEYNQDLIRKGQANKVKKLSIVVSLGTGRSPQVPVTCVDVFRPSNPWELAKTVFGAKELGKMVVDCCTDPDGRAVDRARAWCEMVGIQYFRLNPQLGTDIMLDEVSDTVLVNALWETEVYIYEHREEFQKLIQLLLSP
Test: In vitro GVIA iPLA2 inhibition, mixed micellar modified Dole assay
Type: biochemical
Settings: mole fraction of inhibitor in total substrate interface required to inhibit the enzyme by 50%; mixed micelles
Summary of the method: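 Human GVIA iPLA2 on Triton X-100 mixed micelles, either 400 μM Triton X-100/99 μM DPPC/1.5 μM 14C-DPPC in 200 mM HEPES pH 7.0, 1 mM ATP, 2 mM DTT, 0.1 mg/ml BSA, or 400 μM Triton/98.3 μM PAPC/1.7 μM 14C-PAPC in 100 mM HEPES pH 7.5, 2 mM ATP, 4 mM DTT. XI(50) obtained when screening inhibition exceeded 90%: 7 points (typically 0.005–0.091 mole fraction), linear or one-site hyperbola (BMAX = 100) fit.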

Row | Compound | GVIA iPLA2 XI(50)
1 | CCCCCCCCCCCCCCC(=O)C(=O)N[C@@H](CCCC)C(=O)NCC(=O)OC [Compound 4a, (S)-Methyl 2-(2-(2-oxohexadecanamido)hexanamido)acetate] | 0.045 ± 0.018 mole fraction
2 | CCCCCCCCCCCCCCC(=O)C(=O)N[C@@H](CCCC)C(=O)NCC(=O)OCC [Compound 4c, (S)-Ethyl 2-(2-(2-oxohexadecanamido)hexanamido)acetate] | 0.020 mole fraction and 0.020 ± 0.002 mole fraction
3 | CCCCCCCCCCCCCCC(=O)C(=O)N[C@@H](CCCC)C(=O)NCC(=O)OC(C)(C)C [Compound 8a, (S)-tert-Butyl 2-(2-(2-oxohexadecanamido)hexanamido)acetate] | 0.011 mole fraction and 0.011 ± 0.001 mole fraction
4 | CCCCCCCCCCCCCCC(=O)C(=O)N[C@H](C(=O)NCC(=O)OC(C)(C)C)C(C)C [Compound 8b, (S)-tert-Butyl 2-(3-methyl-2-(2-oxohexadecanamido)butanamido)acetate] | 0.044 ± 0.025 mole fraction
5 | CCCCCCCCCCCCCCC(=O)C(=O)N[C@@H](CCCC)COCC(=O)OCC [Compound 13, (S)-Ethyl 2-(2-(2-oxohexadecanamido)hexyloxy)acetate] | 0.017 mole fraction and 0.017 ± 0.002 mole fraction
